Results on two molecules are retold here after ChEMBL document CHEMBL4400528, “Discovery and Optimization of Selective and in Vivo Active Inhibitors of the Lysophosphatidylserine Lipase α/β-Hydrolase Domain-Containing 12 (ABHD12)” (J Med Chem, 2019).

Molecules are shown by their SMILES. Calls of active or inactive are those of the source. The calls are words filed in the database; no cut-off is given here.

One may read the IC50 as the concentration that inhibits the measured activity by half.

Data set [1] concerns the target T1, Lysophosphatidylserine lipase ABHD12 (Mus musculus, UniProt Q99LR1).
T1 sequence (Q99LR1 whole entry): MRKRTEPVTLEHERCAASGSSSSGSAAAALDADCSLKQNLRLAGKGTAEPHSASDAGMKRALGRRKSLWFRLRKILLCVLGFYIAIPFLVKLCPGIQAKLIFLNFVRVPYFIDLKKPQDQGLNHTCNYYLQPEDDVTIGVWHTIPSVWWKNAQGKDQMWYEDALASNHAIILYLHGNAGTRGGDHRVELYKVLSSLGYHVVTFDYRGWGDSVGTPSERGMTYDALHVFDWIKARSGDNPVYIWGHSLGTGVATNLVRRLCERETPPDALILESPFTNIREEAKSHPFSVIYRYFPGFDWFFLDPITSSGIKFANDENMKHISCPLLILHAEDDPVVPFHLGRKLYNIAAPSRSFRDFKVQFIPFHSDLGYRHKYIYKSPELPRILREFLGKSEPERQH
Nature of the data set: Inhibition of JJH350 binding to ABHD12 in mouse brain membrane proteome incubated for 20 mins by CuAAC fluorescence dependent gel-based competitive ABPP assay. Type of data set: cell membranes. A digest of the protocol: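 Brain membrane fraction (1 mg/mL; DPBS homogenate, 16,000 x g pellet) treated with inhibitor for 20 min at room temperature. JJH350 (2 μM) added for 45 min at 37 °C, then CuAAC with rhodamine-PEG3-azide, CuSO4, TBTA and TCEP for 1 h at room temperature. Run on 10% SDS-PAGE and read by in-gel fluorescence. ABHD12 band normalized to control-treated sample (100%); IC50 from log dose-response fit.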

The target in data set [2] is T2, Lysophosphatidylserine lipase ABHD12 (Homo sapiens) (UniProt Q8N2K0).
T2 sequence (whole entry): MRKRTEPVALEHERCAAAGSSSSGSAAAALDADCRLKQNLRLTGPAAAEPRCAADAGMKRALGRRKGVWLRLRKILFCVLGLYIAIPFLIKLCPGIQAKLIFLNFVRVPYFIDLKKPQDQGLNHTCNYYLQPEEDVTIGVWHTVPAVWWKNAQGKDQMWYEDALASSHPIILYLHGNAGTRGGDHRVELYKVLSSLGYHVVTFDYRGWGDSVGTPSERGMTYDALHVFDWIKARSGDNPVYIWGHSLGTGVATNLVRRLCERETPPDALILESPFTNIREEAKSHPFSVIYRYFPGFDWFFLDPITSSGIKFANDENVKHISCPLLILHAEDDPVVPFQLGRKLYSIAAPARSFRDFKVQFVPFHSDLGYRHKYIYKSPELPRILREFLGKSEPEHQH
Description: Inhibition of ABHD12 in PMA-differentiated human THP1 cells assessed as increase in TNF-alpha production treated simultaneously with IFN-gamma/LPS for 24 hrs and measured 6 to 24 hrs after stimulation. A digest of the protocol:
(§1)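 THP-1 cells grown in RPMI/10% FBS/0.05 mM 2-mercaptoethanol, plated 2.5×10^6 per well. Treated 24 h with 150 ng/mL PMA, washed, rested 24 h. Polarized to M1 with 20 ng/mL IFN-γ plus 10 pg/mL LPS for 24 h. Compound or DMSO (test 0.1–1 μM) present at every step. Media sampled 6 and 24 h after stimulation; cytokines by MSD V-Plex. Mean ± SEM, four biological experiments.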

Data set [3] deals with T2, Lysophosphatidylserine lipase ABHD12 (Homo sapiens). Description: Inhibition of ABHD12 in PMA-differentiated human THP1 cells assessed as increase in IL-1beta production treated simultaneously with IFN-gamma/LPS for 24 hrs and measured 6 to 24 hrs after stimulation. A digest of the protocol: as §1
For data set [4] the target is unchanged. Nature of the data set: Inhibition of ABHD12 in PMA-differentiated human THP1 cells assessed as increase in CCL3 production treated simultaneously with IFN-gamma/LPS for 24 hrs and measured 6 to 24 hrs after stimulation. A digest of the protocol:
as §1

The target is the same in data set [5]. Description: Inhibition of ABHD12 in PMA-differentiated human THP1 cells assessed as increase in CCL4 production treated simultaneously with IFN-gamma/LPS for 24 hrs and measured 6 to 24 hrs after stimulation. The procedure, abridged:
as §1

Another data set has as its system THP-1. Nature of the data set: Cytotoxicity against human THP1 cells assessed as effect on cell viability at 1 uM after 72 hrs by CellTiter-Glo assay. Type of data set: cell-based. The conditions noted are these: thp-1, 72 h. A digest of the protocol: (§2)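 Cells seeded at 3,000 per well and left 24 h. Compounds then added at 0.1–10 μM final and incubated 72 h. Viability read by CellTiter-Glo luminescence and normalized to vehicle-treated controls.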
For orientation: ATP-based viability assays read luminescence as a measure of living cells.

The subject of a further data set is HT-1080. Nature of the data set: Cytotoxicity against human HT1080 cells assessed as effect on cell viability at 1 uM after 72 hrs by CellTiter-Glo assay. Type of data set: cell-based. The settings on record: ht-1080, 72 h. The procedure, abridged: as §2
In a further data set the test system is MDA-MB-231. Nature of the data set: Cytotoxicity against human MDA-MB-231 cells assessed as effect on cell viability at 1 uM after 72 hrs by CellTiter-Glo assay. Type of data set: cell-based. The settings on record: mda-mb-231, 72 h. The procedure, abridged:
as §2

Another data set has as its system T98G. Description: Cytotoxicity against human T98G cells assessed as effect on cell viability at 1 uM after 72 hrs by CellTiter-Glo assay. Type of data set: cell-based. The procedure, abridged:
as §2

Data set [6] in a line: Drug level in mouse brain at 30 mg/kg, po. Type of data set: ADME, organism-based. The settings on record: in vivo, read-out: Drug uptake.
Data set [7] can be described thus: Drug level in mouse brain at 30 mg/kg, ip. Type of data set: ADME, organism-based. The conditions noted are these: in vivo, read-out: Drug uptake.
Data set [8] in a line: Toxicity in mouse at 30 mg/kg, po. The conditions noted are these: in vivo. Type of data set: organism-based.
Data set [9] in a line: Drug level in mouse peripheral regions at 30 mg/kg, po. Type of data set: ADME, organism-based. The settings on record: in vivo, read-out: Drug uptake.
A short description of data set [10]: Drug level in mouse peripheral regions at 30 mg/kg, ip. Type of data set: ADME, organism-based. The settings on record: in vivo, read-out: Drug uptake.
Data set [11] in a line: Toxicity in mouse at 30 mg/kg, ip. Type of data set: organism-based. The conditions noted are these: in vivo.
Data set [12] deals with T3, Lysophosphatidylserine lipase ABHD12 (Mus musculus) (UniProt Q99LR1).
T3 sequence (whole entry): T1 sequence (Q99LR1 whole entry)
Nature of the data set: Binding affinity to ABHD12 in mouse brain membrane proteome at 0.016 to 10 uM incubated for 45 mins by CuAAC fluorescence dependent gel-based competitive ABPP assay. Type of data set: cell membranes. The procedure, abridged: (§3)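 Mouse brain membrane proteome (1 mg/mL) preincubated with inhibitor for 45 min at 37 °C. Labelled with FP-Rh (1 μM) or JJH350 (2 μM) for 45 min at 37 °C. JJH350 samples were clicked to Rh-N3 (25 μM) by CuAAC for 60 min at room temperature. Read by 10% SDS-PAGE and in-gel fluorescence scanning. Band intensity taken relative to control (100%), and IC50 from log(inhibitor) vs normalized response.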

Data set [13] has as its target T1, Lysophosphatidylserine lipase ABHD12. Nature of the data set: Inhibition of FP-Rh probe binding to ABHD12 in mouse brain membrane proteome incubated for 45 mins by CuAAC fluorescence dependent gel-based competitive ABPP assay. Type of data set: cell membranes. A digest of the protocol: as §3
Data set [14] addresses T4, Monoacylglycerol lipase ABHD6 (Mus musculus) (UniProt Q8R2Y0).
T4 sequence (whole entry): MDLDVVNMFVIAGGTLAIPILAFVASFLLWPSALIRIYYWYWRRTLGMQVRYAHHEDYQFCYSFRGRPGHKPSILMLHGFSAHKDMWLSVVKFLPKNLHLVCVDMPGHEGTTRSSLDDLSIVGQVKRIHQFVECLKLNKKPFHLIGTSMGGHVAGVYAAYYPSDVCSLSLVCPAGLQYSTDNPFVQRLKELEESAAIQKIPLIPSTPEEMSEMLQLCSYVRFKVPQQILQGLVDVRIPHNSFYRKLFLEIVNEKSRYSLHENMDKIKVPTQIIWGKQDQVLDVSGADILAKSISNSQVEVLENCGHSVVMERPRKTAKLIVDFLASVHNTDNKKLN
Description: Binding affinity to ABHD6 in mouse brain membrane proteome at 0.016 to 10 uM incubated for 45 mins by CuAAC fluorescence dependent gel-based competitive ABPP assay. Type of data set: cell membranes. The procedure, abridged:
as §3

`FC(F)(F)Oc1ccc(Oc2ccnc(N3CCC(NC(=S)Nc4cccnc4)CC3)c2Cl)c(Cl)c1` returned a 50% inhibitory concentration (IC50) in [1] of 11 nM. Moreover, the inhibition entry in [2], in [3], in data set [4] and in data set [5] was “Dose-dependent effect” throughout. The Activity result (in the data set with THP-1; in the data set on HT-1080; in the data set with MDA-MB-231; in the data set on T98G; in [8]; in data set [11]) was “Non-Toxic” each time. Moreover, the concentration in data set [6], in data set [7], in [9] and in data set [10] was 3 to 9 µM throughout.
As for `C#CCOc1ccc(N2CCN(C(=O)ON3C(=O)C4CN(C(=O)c5ccc(Oc6ccccc6)cc5)CCN4C3=O)CC2)cc1` (stereo not drawn), the result in data set [12] and in data set [14] was Active. Moreover, the IC50 in data set [13] turned out to be 400 nM.
